Experiment [1] concerns HGC-27. In words: Induction of apoptosis in human HGC-27 cells assessed as early apoptotic cells level at 0.5 uM incubated for 24 hrs by propidium iode and annexin V-FITC staining based flow cytometry (reference value: 1.48%). Format: functional. The method, boiled down: (§1)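 HGC-27 cells (1.0 × 10⁶ per 60 mm dish) were treated 24 h with 0.1% DMSO or compound (0.1, 0.5, 1 μM). Cells were stained with Annexin V-FITC in HEPES/NaCl/CaCl₂ binding buffer (pH 7.4) for 15 min at room temperature, then with PI for 10 min. About 10 000 events were acquired by flow cytometry to give viable, early apoptotic, late apoptotic and necrotic fractions.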
Background: A flow cytometer gives signals particle by particle.

In experiment [2] the test system is HGC-27. Nature of the experiment: Induction of apoptosis in human HGC-27 cells assessed as total apoptotic cells level at 1 uM incubated for 24 hrs by propidium iode and annexin V-FITC staining based flow cytometry. It is filed as functional. The method, boiled down:
as §1

Experiment [3] addresses T1, Vascular endothelial growth factor receptor 2 (Homo sapiens, UniProt P35968). Nature of the experiment: Inhibition of VEGFR2 in human HGC-27 cells assessed as reduction in VEGFR-2 phosphorylation after 24 hrs by westernblot analysis. Format: cell-based. The method, boiled down:
(§2)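 HGC-27 cells (1.0 × 10⁶ per 60 mm dish) were treated 24 h with 0.1% DMSO or compound (0.1, 0.5, 1 μM). RIPA lysates with phosphatase inhibitor were quantified by BCA and resolved on 8–12% SDS-PAGE onto nitrocellulose. Blots were probed for p-VEGFR-2 (Tyr1175), p-PI3K (Tyr607), p-AKT (Thr308) and p-mTOR (Ser2448), with ECL detection and densitometry; mean ± SEM.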

Experiment [4] relates to HGC-27. In words: Induction of apoptosis in human HGC-27 cells assessed as early apoptotic cells level at 0.1 uM incubated for 24 hrs by propidium iode and annexin V-FITC staining based flow cytometry (reference value: 1.48%). It is filed as functional. The method, boiled down:
as §1

In experiment [5] the target is T1, Vascular endothelial growth factor receptor 2. Nature of the experiment: Inhibition of VEGFR2 (unknown origin) incubated for 10 mins followed by kinase substrate addition and measured after 30 mins by caliper mobility shift assay.
The subject of experiment [6] is HGC-27. In words: Antimigratory activity against human HGC-27 cells assessed as number of migration cells at 0.5 uM measured after 24 hrs by transwell migration assay (reference value: 320). Format: functional.
Experiment [7] has as its system HGC-27. In words: Induction of apoptosis in human HGC-27 cells assessed as up regulation of Bax protein expression at measured after 24 hrs by Western blot analysis. It is filed as functional, cell-based. Particulars: dose 0.1-1 µM. The method, boiled down:
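HGC-27 cells (1.0 × 10⁶ per 60 mm dish) were treated 24 h with 0.1% DMSO or compound (0.1, 0.5, 1 μM). Cells were lysed in RIPA with PMSF and phosphatase inhibitor, and protein measured by BCA. Lysates were run on 8–12% SDS-PAGE, transferred to nitrocellulose and probed with primary antibodies overnight at 4 °C, then HRP secondary. Bands were detected by ECL and densitometry; at least triplicate.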
A general note: A western blot detects proteins with antibodies after separation by electrophoresis.

The test system of experiment [8] is HGC-27. Nature of the experiment: Induction of apoptosis in human HGC-27 cells assessed as early apoptotic cells level incubated for 24 hrs by propidium iode and annexin V-FITC staining based flow cytometry. Format: functional, cell-based. Particulars: dose 0.1-1 µM. The method, boiled down: as §1
Experiment [9] concerns HGC-27. Nature of the experiment: Antiinvasive activity against human HGC-27 cells assessed as reduction in cell invasion measured after 24 hrs by transwell invasion assay. It is filed as functional, cell-based. An outline of the steps:
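Transwell inserts (12 μm pore) were precoated with Matrigel. HGC-27 cells at 5 × 10⁵ cells/mL were placed in the upper well in serum-free medium with compound (0.1, 0.5, 1 μM). The lower chamber held RPMI-1640 with 10% FBS. After 24 h at 37 °C, invaded cells were methanol-fixed and stained with 0.1% crystal violet. Cells were counted in three random fields; three independent experiments, mean ± SD.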

For experiment [10], the target named is T1, Vascular endothelial growth factor receptor 2. Nature of the experiment: Inhibition of VEGFR2 in human HGC-27 cells assessed as downregulation of VEGFR2 phosphorylation at Tyr1175 at 0.1 to 1 uM after 24 hrs by Westernblot analysis. Format: cell-based. Particulars: dose 0.1-1 µM. An outline of the steps: as §2
Experiment [11] has as its system HGC-27. Nature of the experiment: Up regulation of E-cadherin expression in human HGC-27 cells at 1 uM measured after 24 hrs by immunoblot analysis. Format: functional, cell-based. The method, boiled down: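 HGC-27 seeded 1.0×10^6 cells/dish in RPMI-1640/10% FBS; 24 h with compound (0.1, 0.5, 1 µM), 0.1% DMSO vehicle or sorafenib. RIPA lysates with PMSF/phosphatase inhibitor, BCA-normalized, 8–12% SDS-PAGE, nitrocellulose, milk block, primary antibodies overnight 4 °C, HRP secondaries, ECL; E-cadherin band densitometry; mean ± SD, three independent experiments.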

Experiment [12] has as its system HGC-27. In words: Induction of apoptosis in human HGC-27 cells assessed as late apoptotic cells level at 0.5 uM incubated for 24 hrs by propidium iode and annexin V-FITC staining based flow cytometry (reference value: 0.86%). Format: functional. The method, boiled down: as §1

SMILES strings stand for the structures. Activity calls are given as the source filed them. The calls are words filed in the database; no cut-off is given here.

One may read the IC50 as the concentration that gives 50% inhibition.

T1 sequence (P35968 whole entry): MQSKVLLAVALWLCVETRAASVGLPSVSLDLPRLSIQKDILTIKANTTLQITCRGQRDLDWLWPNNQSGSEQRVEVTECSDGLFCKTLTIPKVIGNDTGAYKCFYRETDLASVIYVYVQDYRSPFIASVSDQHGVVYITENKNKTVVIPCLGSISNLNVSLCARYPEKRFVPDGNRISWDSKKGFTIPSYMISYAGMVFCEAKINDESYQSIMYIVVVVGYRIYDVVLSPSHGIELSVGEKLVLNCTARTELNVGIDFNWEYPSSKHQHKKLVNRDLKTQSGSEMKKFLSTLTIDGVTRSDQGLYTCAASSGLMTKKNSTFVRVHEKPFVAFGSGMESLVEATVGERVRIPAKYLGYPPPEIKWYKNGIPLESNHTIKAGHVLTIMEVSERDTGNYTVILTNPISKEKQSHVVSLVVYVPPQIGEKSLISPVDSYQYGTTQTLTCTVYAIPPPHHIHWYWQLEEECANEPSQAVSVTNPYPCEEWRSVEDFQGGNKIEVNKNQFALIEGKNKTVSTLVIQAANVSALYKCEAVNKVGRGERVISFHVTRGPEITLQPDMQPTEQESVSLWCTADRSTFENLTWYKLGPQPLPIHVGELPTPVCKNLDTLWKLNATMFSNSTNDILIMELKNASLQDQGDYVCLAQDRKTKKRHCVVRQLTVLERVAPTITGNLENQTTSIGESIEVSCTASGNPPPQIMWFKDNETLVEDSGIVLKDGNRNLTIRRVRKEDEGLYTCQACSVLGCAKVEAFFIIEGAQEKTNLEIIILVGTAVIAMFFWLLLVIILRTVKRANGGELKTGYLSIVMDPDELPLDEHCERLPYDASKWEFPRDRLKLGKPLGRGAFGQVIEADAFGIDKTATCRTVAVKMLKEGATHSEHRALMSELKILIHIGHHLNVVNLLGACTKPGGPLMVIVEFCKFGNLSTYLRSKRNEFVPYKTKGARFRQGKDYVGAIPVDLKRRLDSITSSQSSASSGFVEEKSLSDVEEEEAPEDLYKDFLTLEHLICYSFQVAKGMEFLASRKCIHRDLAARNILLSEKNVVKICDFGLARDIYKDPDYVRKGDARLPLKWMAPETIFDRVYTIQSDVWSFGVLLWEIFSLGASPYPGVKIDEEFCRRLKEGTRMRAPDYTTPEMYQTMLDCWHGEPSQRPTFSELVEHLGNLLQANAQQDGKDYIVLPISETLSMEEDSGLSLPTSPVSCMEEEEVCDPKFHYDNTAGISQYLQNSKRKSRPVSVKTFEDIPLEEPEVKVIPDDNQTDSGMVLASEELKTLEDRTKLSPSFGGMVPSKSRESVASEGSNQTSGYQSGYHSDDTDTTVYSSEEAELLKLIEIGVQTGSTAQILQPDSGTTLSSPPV

With `CC(=O)Nc1n[nH]c2cc(-c3cnn(CC(=O)Nc4ccc(C)c(C(F)(F)F)c4)c3)ccc12`, the Activity in the experiment with HGC-27 [1] is 8.35%; in the experiment with HGC-27 [2], 28.8%; in the experiment with HGC-27 [4] it was 4.75%; in the experiment with HGC-27 [6] it was 87; in the experiment on HGC-27 [7] it was “Dose-Dependent Effect”; in the experiment on HGC-27 [8], “Dose-Dependent Effect”. The Activity result is “Dose-Dependent Effect” in the experiment on HGC-27 [11] and 11.2% in the experiment on HGC-27 [12]. In addition, the inhibition result (in experiment [3]; in the experiment with HGC-27 [9]) was “Dose-Dependent Effect” throughout. Moreover, the IC50 in experiment [5] turned out to be 1.6 nM. Also, the inhibition entry in [10] is “Active”.

For the origin of these results see ChEMBL document CHEMBL4819027, “Design, synthesis and biological evaluation of novel 2-(4-(1H-indazol-6-yl)-1H-pyrazol-1-yl)acetamide derivatives as potent VEGFR-2 inhibitors” (Eur J Med Chem, 2021).
